In the library only some 3.5% were active in any assay of this set; here they are far more common.
Yeast lifespan up = compounds extending yeast replicative lifespan, primary screen, S. cerevisiae, OD615. inhibition of the nicotinamide effect, % at 10 µM. S. cerevisiae growth with nicotinamide; deaD strain in restrictive glucose medium. 130,000 compounds, 0.68% hits;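 active = inhibition above a set limit, placed 3 SD over the median of all compounds, cut at about 26% in these data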
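assay system = DeaD-strain S. cerevisiae | measured by = absorbance at 615 nm | probe or stimulus = nicotinamide 1.5 mM | buffer or medium = CSMM-D glucose medium, restrictive | times = 48 h at 30 °C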
b-catenin transl = modulators of beta-catenin nuclear translocation, primary screen, imaging, HeLa cells, immunofluorescence, high-content. 190,000 compounds, 0.3% hits. AID 1665, 2009. nuclear translocation activity, % at 5 µM;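 active = nuclear translocation activity above 50% at 5 µM, with a well cell count of 50 or more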;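 also: per-cell ratio of nuclear to cytoplasmic median beta-catenin stain intensity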
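Test system: HeLa cells, endogenous beta-catenin; Compound: single 5 µM dose plus 0.02–20 µM confirmation series; Times: compound exposure 24 h at 37°C; Signal: fluorescence imaging of beta-catenin antibody stain plus DAPI; Read-out: % activation, nuclear-to-cytoplasmic median beta-catenin signal ratio per cell.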
RAM network inh = inhibitors of the yeast RAM network, primary screen, dse1pr::URA3 reporter, 5-FOA selection; inhibition, % at 50 µM; S. cerevisiae dse1pr::URA3 reporter, 5-FOA growth OD615, 2 d; analog-sensitive cbk1-as2 kinase mutant strain; AID 868, 2007; 190,000 compounds, 1.8% hits;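 active = inhibition above a set limit, 3 SD over mean compound inhibition, cut at about 8.4% in these data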;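 also: inhibition rescues growth on 5-FOA so higher OD means more RAM inhibition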
MT stabilizer = microtubule stabilizers in HeLa cells, primary screen, imaging, high-content imaging; HeLa tubulin immunostaining HCS, 24 h; share of cells brighter than vehicle mean+2SD; % tubulin-high responders, % at 10 µM; 200,000 compounds, 0.83% hits; AID 2205, 2009;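 active = plate Z-score above 3 for both tubulin-high and condensed-nucleus cell shares, with cell loss under 80%, at 10 µM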;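 also: anti alpha tubulin signal scored within the nucleus-defined area of each cell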
Efa HMGR inh = inhibitors of E. faecalis class II HMGR, primary screen, biochemical, Enterococcus faecalis; HMG-CoA reductase (Enterococcus faecalis, mvaE); purified E. faecalis HMGR, NADPH absorbance 340 nm kinetic; inhibition, % at 10 µM; 190,000 compounds, 0.41% hits; AID 1066, 2008;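 active = inhibition above a set limit, the median over all tested compounds plus 3 SD, cut at about 9.5% in these data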;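 also: enzyme runs in reverse so mevalonate oxidation gives rising NADPH absorbance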
BB579 growth dn = growth inhibitors of yeast BB579 in restrictive medium, primary screen, yeast lifespan-shortening project, S. cerevisiae; OD615, 48 h; AID 804, 2007; inhibition, % at 10 µM; 140,000 compounds, 0.51% hits;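 active = inhibition above a set limit, 3 SD over the mean compound inhibition, cut at about 44% in these data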
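Material: Saccharomyces cerevisiae DeaD strain BB579, replicative lifespan model yeast; buffer or medium: CSMM-D restrictive synthetic medium containing dextrose (glucose); compound: 10 µM single dose, DMSO 0.25%; timing: 48 h compound exposure at 30 °C after 4 h preincubation; signal: turbidity as optical density at 615 nm; benchmarks: positive control amphotericin B 10 µg/mL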
Each line names hits and unclear results; the compound was inactive in the other large screens.

C=CCCC(=O)Nc1nc(C)c(-c2csc(Nc3cc(OC)ccc3OC)n2)s1	b-catenin transl 70.2, MT stabilizer 31.0
Cc1cc(C(C)(C)C)oc1C(=O)N(CC(=O)NC1CCCC1)Cc1ccccc1	none
CCOc1ccc(N(CC(=O)NCCC2=CCCCC2)S(=O)(=O)c2ccccc2)cc1	none (no result: Yeast lifespan up, BB579 growth dn)
CCN(CCNCC(O)COCc1ccc(Cl)cc1)c1cccc(C)c1 (stereo not drawn)	Efa HMGR inh 31 (no result: Yeast lifespan up, BB579 growth dn)
COc1ccc(C(=O)C2CCCN(Cc3cccn3-c3ccc(Cl)cn3)C2)c(OC)c1 (stereo not drawn)	none (no result: Yeast lifespan up, BB579 growth dn)
O=C(Nc1ccccc1C(F)(F)F)N1CCN(c2ccccn2)CC1	none (no result: Yeast lifespan up, BB579 growth dn)
CCN(CC)c1ccc(/C=C2\C(=O)c3ccc(C(=O)O)cc3C2=O)cc1	RAM network inh 10
Cc1ccccc1OCC(=O)OCC(=O)NCC1CCCO1 (stereo not drawn)	none (no result: Yeast lifespan up, BB579 growth dn)
O=C1Nc2ccccc2S/C1=C/Nc1cccc(Cl)c1	RAM network inh 8.4
COC(=O)c1sccc1N/N=C/c1cccc(Oc2ccccc2)c1	RAM network inh 8.5
CCN(c1ccccc1)S(=O)(=O)c1ccc(Cl)c(NC(=O)CN(C)C2CCN(C)CC2)c1	none (no result: Yeast lifespan up, RAM network inh, MT stabilizer, Efa HMGR inh, BB579 growth dn)
Cc1ccc(N/N=C(\Cc2nc3ccccc3[nH]2)c2ccccc2)cc1	b-catenin transl 107
CCc1ccccc1NC(=S)N(CCOC)C(C)c1ccco1 (stereo not drawn)	none (no result: Yeast lifespan up, RAM network inh, MT stabilizer, Efa HMGR inh, BB579 growth dn)
Cc1cc(O)cc2c1C(c1ccc(F)cc1)CC1(CC(C)(C)NC(=S)N1)O2 (stereo not drawn)	none (no result: Yeast lifespan up, BB579 growth dn)
CC(=O)Nc1ccc(S(=O)(=O)NC(CC(=O)NCCCN2CCOCC2)C(C)C)cc1 (stereo not drawn)	none (no result: b-catenin transl)
Cc1cccc(Nc2nc(-c3ccccn3)cs2)n1	BB579 growth dn 99.7
Cc1ccc(C)c(N(CC(=O)NC2CCCC2)C(=O)c2oc(C(C)(C)C)cc2C)c1	RAM network inh 9.5
CCS(=O)(=O)Nc1ccc(-c2cc(-c3ccccc3)c3cc(C)ccc3n2)cc1	none
Fc1ccc(-n2ncc3c(SCc4cccnc4)ncnc32)cc1	none (no result: Yeast lifespan up, BB579 growth dn)
CCN(c1ccccc1)S(=O)(=O)c1ccc(C(=O)OC(C)C(=O)NCCC2=CCCCC2)cc1 (stereo not drawn)	RAM network inh 9.0
C=CCN(c1cccc(C(F)(F)F)c1)S(=O)(=O)c1cccc(C(=O)OCC(=O)Nc2ccccc2)c1	RAM network inh 9.0
COC(=O)c1[nH]c2c(c1C)C(=O)CC(c1ccccc1)C2 (stereo not drawn)	b-catenin transl 56
C=CCN(c1cccc(C(F)(F)F)c1)S(=O)(=O)c1cccc(C(=O)OCC(=O)NC)c1	none
C=CCOC(=O)c1[nH]c2c(c1C)C(=O)CC(c1ccco1)C2 (stereo not drawn)	b-catenin transl 89
CCOC(=O)c1[nH]c2c(c1-c1ccccc1)C(=O)CC(c1ccccc1)C2 (stereo not drawn)	none
C=CCNc1nc(-c2ccccc2)c(C(=O)OCC)cc1C#N	MT stabilizer 33.2
O=S(=O)(c1ccccc1)N(Cc1nc(-c2ccccc2)no1)C1CCCCC1	RAM network inh 9.2
COc1ccccc1NC(=O)Nc1ccc(Cl)c(S(=O)(=O)Nc2ccccc2OC)c1	RAM network inh 8.4
CCN(c1ccccc1)S(=O)(=O)c1ccc(N)c(OC)c1	b-catenin transl 111, MT stabilizer 22
CCN(C(=O)Cc1c(C(=O)O)[nH]c2ccccc12)c1ccc(OC)cc1	none (no result: Yeast lifespan up, BB579 growth dn)
CCCCC(=O)Nc1sc2c(c1C(=O)OCC)CCC(C=O)=C2Cl	RAM network inh 9.2
Cc1ccc(CN2CCN(C/C(Cl)=C/c3ccccc3)CC2CCO)o1 (stereo not drawn)	none (no result: Yeast lifespan up, BB579 growth dn)
CNC(=O)c1ccc2c(c1)nnn2C	none
C=CCNS(=O)(=O)c1cc(S(=O)(=O)NCC=C)c(OC)cc1OC	none (no result: Yeast lifespan up, BB579 growth dn)
CC(=O)Cc1nsc(NC(=O)c2ccc(-c3cc(Cl)ccc3Cl)o2)n1	b-catenin transl 131.6, MT stabilizer 26.5 (no result: Yeast lifespan up, BB579 growth dn)
Cc1cccc(NC(=S)NCCC(c2ccccc2)c2ccccc2)c1	none (no result: b-catenin transl)
CC(Oc1ccc(Cl)cc1Cl)C(=O)Nc1ccncc1 (stereo not drawn)	b-catenin transl 52.4, MT stabilizer 56.1

High-throughput results: PubChem, several laboratories
